This is an account of results in ChEMBL document CHEMBL1153386, “Allopregnanolone (3alpha-hydroxy-5alpha-pregnan-20-one) derivatives with a polar chain in position 16alpha: synthesis and activity” (J Med Chem, 2009).

Test [1] is filed under the species Rattus norvegicus. Put plainly: Displacement of [35S]TBPS from Wistar rat brain GABAA receptor at 100 nM relative to control. Summed up: (§1)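 Whole-brain membranes from adult male Wistar rats, resuspended in 20 mM KH2PO4/200 mM KCl, pH 7.4. Incubated 60 min at 37 °C with 2 nM [35S]TBPS, 1 µM GABA and steroid at 1 nM–10 µM. Nonspecific binding defined with 200 µM picrotoxinin. Binding expressed as % of DMSO control samples.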

Test [2] in a line: Displacement of [35S]TBPS from Wistar rat brain GABAA receptor. Summed up: as §1
Test [3] is filed under the species Rattus norvegicus. Put plainly: Displacement of [35S]TBPS from Wistar rat brain GABAA receptor relative to control. Summed up: as §1

In the case of `CC(=O)[C@H]1[C@H](CC(N)=O)C[C@H]2[C@@H]3CC[C@H]4C[C@H](O)CC[C@]4(C)[C@H]3CC[C@@]21C`, the inhibition in the test listed under Rattus norvegicus [1] was less than 15%.

`CC(=O)[C@H]1[C@H](OCC(O)CO)C[C@H]2[C@@H]3CC[C@H]4C[C@H](O)CC[C@]4(C)[C@H]3CC[C@@]21C` (stereo partly drawn) showed an inhibition in the test listed under Rattus norvegicus [1] of less than 15%.

The compound `CC(=O)[C@H]1[C@H](C(CO)CO)C[C@H]2[C@@H]3CC[C@H]4C[C@H](O)CC[C@]4(C)[C@H]3CC[C@@]21C` registered an inhibition in the test listed under Rattus norvegicus [1] of less than 15%.

Compound `CC(=O)[C@H]1[C@H](CCOC(N)=O)C[C@H]2[C@@H]3CC[C@H]4C[C@H](O)CC[C@]4(C)[C@H]3CC[C@@]21C` registered an IC50 in test [2] of 750 nM. In the test filed under Rattus norvegicus [3], this compound returned an Imax of 61%.

In turn, `CC(=O)[C@H]1[C@H](OCCOCCO)C[C@H]2[C@@H]3CC[C@H]4C[C@H](O)CC[C@]4(C)[C@H]3CC[C@@]21C` had an inhibition in the test listed under Rattus norvegicus [1] of less than 15%.

In the case of `CC(=O)[C@H]1[C@H](CC#N)C[C@H]2[C@@H]3CC[C@H]4C[C@H](O)CC[C@]4(C)[C@H]3CC[C@@]21C`, the inhibition in the test filed under Rattus norvegicus [1] is less than 15%.

Consider `CC(=O)[C@H]1[C@H](C(COC(N)=O)COC(N)=O)C[C@H]2[C@@H]3CC[C@H]4C[C@H](O)CC[C@]4(C)[C@H]3CC[C@@]21C`, for which the IC50 in test [2] is 86 nM. The compound also came in with an Imax in the test listed under Rattus norvegicus [3] of 26%.

`NC(=O)OCC(COC(N)=O)c1ccccc1` [FELBAMATE] came in with an IC50 in test [2] of 95 nM. The same compound yielded an Imax in the test listed under Rattus norvegicus [3] of 18%.

`CC(=O)[C@H]1[C@H](CCOC(N)=O)C[C@H]2[C@@H]3CC[C@H]4C[C@H](OC(N)=O)CC[C@]4(C)[C@H]3CC[C@@]21C` gave an IC50 in test [2] of 300 nM. This compound gave an Imax in the test listed under Rattus norvegicus [3] of 59%.

In the case of `CC(=O)[C@H]1[C@H](OCCO)C[C@H]2[C@@H]3CC[C@H]4C[C@H](O)CC[C@]4(C)[C@H]3CC[C@@]21C`, the inhibition in the test filed under Rattus norvegicus [1] was less than 15%.

In test [2], `CC(=O)[C@H]1CC[C@H]2[C@@H]3CC[C@H]4C[C@H](O)CC[C@]4(C)[C@H]3CC[C@]12C` [BREXANOLONE] displayed an IC50 of 80 nM. In addition, in the test listed under Rattus norvegicus [3], the Imax stood at 79%.

`CC(=O)[C@H]1[C@H](CC(=O)O)C[C@H]2[C@@H]3CC[C@H]4C[C@H](O)CC[C@]4(C)[C@H]3CC[C@@]21C` registered an IC50 in test [2] of 40 nM. Further, the Imax in the test filed under Rattus norvegicus [3] is 19%.
